ChEMBL document CHEMBL2331322, “Synthesis and antimicrobial activity of some new benzo and naphthonitrile derivatives” (2013)
Converted amounts (≈) assume the structure as drawn.

Columns and labels:
Type in all cases: functional
[1] = test system: Fusarium oxysporum; assay: Antimicrobial activity against Fusarium oxysporum after 48 hrs by microdilution susceptibility test
Procedure, shortened: (§1)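 MIC was determined by broth microdilution, using Müller–Hinton broth for bacteria and Sabouraud liquid medium for fungi. Stocks were made in DMF and serially diluted twofold. Wells were inoculated at 10⁶ CFU/mL and plates incubated at 36 °C for 24–48 h, with controls included. Only compounds giving agar-diffusion zones >14 mm were tested.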

[2] = test system: Bacillus subtilis; assay: Antimicrobial activity against Bacillus subtilis after 24 hrs by microdilution susceptibility test; procedure, shortened: as §1
[3] = test system: Escherichia coli; assay: Antimicrobial activity against Escherichia coli at 1 mg/mL after 24 hrs by agar disc diffusion method; details: read-out: DIZ
Procedure, shortened: (§2)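 Sterile 5 mm filter paper disks were impregnated with test solution in DMF (1 mg/mL) and placed on agar plates seeded with the test organism, in triplicate. Bacteria were incubated at 37 °C for 24 h and fungi for […] (so in the source). The read-out was the average inhibition zone diameter around the disks, in mm.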

[4] = test system: Bacillus thuringiensis; assay: Antimicrobial activity against Bacillus thuringiensis after 24 hrs by microdilution susceptibility test; procedure, shortened: as §1
[5] = test system: Bacillus thuringiensis; assay: Antimicrobial activity against Bacillus thuringiensis at 1 mg/mL after 24 hrs by agar disc diffusion method; details: read-out: DIZ; procedure, shortened: as §2
[6] = test system: Botrytis fabae; assay: Antimicrobial activity against Botrytis fabae after 48 hrs by microdilution susceptibility test; procedure, shortened: as §1
[7] = test system: Escherichia coli; assay: Antimicrobial activity against Escherichia coli after 24 hrs by microdilution susceptibility test; procedure, shortened: as §1
[8] = test system: Pseudomonas aeruginosa; assay: Antimicrobial activity against Pseudomonas aeruginosa after 24 hrs by microdilution susceptibility test; procedure, shortened: as §1
[9] = test system: Pseudomonas aeruginosa; assay: Antimicrobial activity against Pseudomonas aeruginosa at 1 mg/mL after 24 hrs by agar disc diffusion method; details: read-out: DIZ; procedure, shortened: as §2
[10] = test system: Bacillus subtilis; assay: Antimicrobial activity against Bacillus subtilis at 1 mg/mL after 24 hrs by agar disc diffusion method; details: read-out: DIZ; procedure, shortened: as §2
[11] = test system: Botrytis fabae; assay: Antimicrobial activity against Botrytis fabae at 1 mg/mL […] by agar disc diffusion method; details: read-out: DIZ
[12] = test system: Fusarium oxysporum; assay: Antimicrobial activity against Fusarium oxysporum at 1 mg/mL after 48 hrs by agar disc diffusion method; details: read-out: DIZ; procedure, shortened: as §2

Row | MIC [1] [µg/mL] | MIC [2] [µg/mL] | MIC [4] [µg/mL] | MIC [6] [µg/mL] | MIC [7] [µg/mL] | MIC [8] [µg/mL] | SMILES | MBC [2] [µg/mL] | zone of inhibition at 1000 µg/mL [3] [mm] | zone of inhibition at 1000 µg/mL [5] [mm] | MBC [7] [µg/mL] | zone of inhibition at 1000 µg/mL [9] [mm] | zone of inhibition at 1000 µg/mL [10] [mm] | zone of inhibition at 1000 µg/mL [11] [mm] | zone of inhibition at 1000 µg/mL [12] [mm]
1 | 12.5 (≈ 40.4 µM) | 6.25 (≈ 20.2 µM) | 12.5 (≈ 40.4 µM) | 12.5 (≈ 40.4 µM) | 25 (≈ 80.8 µM) | 25 (≈ 80.8 µM) | N#Cc1ccccc1C(/N=N/c1ccc([N+](=O)[O-])cc1)C(N)=O (stereo not given) | 50 (≈ 162 µM) | 15 | 35 | 200 (≈ 647 µM) | 16 | 33 | 38 | 35
2 | 50 (≈ 150 µM) | 25 (≈ 75.2 µM) | 25 (≈ 75.2 µM) | 25 (≈ 75.2 µM) | 50 (≈ 150 µM) | 50 (≈ 150 µM) | CCOC(=O)c1c2[nH]c(=N)c3ccccc3c2nn1-c1ccccc1 | 200 (≈ 602 µM) | 20 | 35 | 200 (≈ 602 µM) | 19 | 33 | 20 | 33
3 | 25 (≈ 68.2 µM) | 25 (≈ 68.2 µM) | 50 (≈ 136 µM) | 50 (≈ 136 µM) | 50 (≈ 136 µM) | 25 (≈ 68.2 µM) | CCOC(=O)c1c2[nH]c(=N)c3ccccc3c2nn1-c1ccc(Cl)cc1 | 200 (≈ 545 µM) | 25 | 38 | 200 (≈ 545 µM) | 33 | 33 | 27 | 16
4 | 50 (≈ 144 µM) | 25 (≈ 72.2 µM) | 50 (≈ 144 µM) | 50 (≈ 144 µM) | 50 (≈ 144 µM) | 50 (≈ 144 µM) | CCOC(=O)c1c2[nH]c(=N)c3ccccc3c2nn1-c1ccc(C)cc1 | 200 (≈ 577 µM) | 15 | 20 | 200 (≈ 577 µM) | 15 | 32 | 16 | 25
5 | 25 (≈ 69 µM) | 50 (≈ 138 µM) | 25 (≈ 69 µM) | 50 (≈ 138 µM) | 50 (≈ 138 µM) | 50 (≈ 138 µM) | CCOC(=O)c1c2[nH]c(=N)c3ccccc3c2nn1-c1ccc(OC)cc1 | 200 (≈ 552 µM) | 30 | 37 | 200 (≈ 552 µM) | 20 | 40 | 19 | 38
6 | 25 (≈ 66.2 µM) | 25 (≈ 66.2 µM) | 25 (≈ 66.2 µM) | 50 (≈ 132 µM) | 50 (≈ 132 µM) | 50 (≈ 132 µM) | CCOC(=O)c1c2[nH]c(=N)c3ccccc3c2nn1-c1ccc([N+](=O)[O-])cc1 | 200 (≈ 530 µM) | 15 | 37 | 200 (≈ 530 µM) | 16 | 38 | 20 | 19
7 | 25 (≈ 95.7 µM) | 50 (≈ 191 µM) | 25 (≈ 95.7 µM) | 25 (≈ 95.7 µM) | 50 (≈ 191 µM) | 50 (≈ 191 µM) | N=c1[nH]c2nn(-c3ccccc3)nc2c2ccccc12 | 200 (≈ 765 µM) | 20 | 37 | 200 (≈ 765 µM) | 19 | 33 | 16 | 20
8 | 12.5 (≈ 50.8 µM) | 12.5 (≈ 50.8 µM) | 25 (≈ 102 µM) | 12.5 (≈ 50.8 µM) | 25 (≈ 102 µM) | 12.5 (≈ 50.8 µM) | N#Cc1ccccc1C(C#N)/N=N/c1ccccc1 (stereo not given) | 100 (≈ 406 µM) | 33 | 30 | 200 (≈ 812 µM) | 30 | 37 | 40 | 38
9 | 6.25 (≈ 22.3 µM) | 3.12 (≈ 11.1 µM) | 6.25 (≈ 22.3 µM) | 6.25 (≈ 22.3 µM) | 6.25 (≈ 22.3 µM) | 12.5 (≈ 44.5 µM) | N#Cc1ccccc1C(C#N)/N=N/c1ccc(Cl)cc1 (stereo not given) | 50 (≈ 178 µM) | 37 | 38 | 200 (≈ 712 µM) | 35 | 42 | 39 | 38

Row | SMILES | MIC [1] [µg/mL] | MIC [2] [µg/mL] | MIC [4] [µg/mL] | MIC [6] [µg/mL] | MIC [7] [µg/mL] | MIC [8] [µg/mL] | MBC [2] [µg/mL] | zone of inhibition at 1000 µg/mL [3] [mm] | zone of inhibition at 1000 µg/mL [5] [mm] | MBC [7] [µg/mL] | zone of inhibition at 1000 µg/mL [9] [mm] | zone of inhibition at 1000 µg/mL [10] [mm] | zone of inhibition at 1000 µg/mL [11] [mm] | zone of inhibition at 1000 µg/mL [12] [mm]
10 | N#CCc1ccccc1C#N | 50 (≈ 352 µM) | 100 (≈ 703 µM) | 50 (≈ 352 µM) | 100 (≈ 703 µM) | 100 (≈ 703 µM) | 100 (≈ 703 µM) | 200 (≈ 1410 µM) | 16 | 15 | 200 (≈ 1410 µM) | 15 | 15 | 15 | 14
